Measured values published in ChEMBL document CHEMBL1159110, “Mevalonate analogues as substrates of enzymes in the isoprenoid biosynthetic pathway of Streptococcus pneumoniae” (Bioorg Med Chem, 2010).
The source made the active and inactive calls. The rule behind the calls is not given here.

What was measured:
Streptococcus pneumoniae [1] = assay: Activity of Streptococcus pneumoniae mevalonate kinase expressed in Escherichia coli by pyruvate kinase/lactate dehydrogenase coupled assay
Method in brief: (§1)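 S. pneumoniae MK expressed in E. coli as His6-GST fusion, with tags removed. Lactone analogues were hydrolysed in 2.0 M LiOH (rt, 1 h), titrated to pH 7.0, and used as racemic acids. ADP formation was coupled to NADH oxidation (pyruvate kinase 10.0 units/ml, lactate dehydrogenase 20.0 units/ml), read continuously at 386 nm. Buffer: ATP 4.0 mM, MgCl2 5.0 mM, NADH 0.82 mM, PEP 1.0 mM, KCl 50 mM, β-mercaptoethanol 20.0 mM, Hepes/K+ 50 mM pH 8.0, 25 °C. Progress curves were compared with mevalonate.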

Streptococcus pneumoniae [2] = assay: Activity of Streptococcus pneumoniae phosphomevalonate kinase expressed in Escherichia coli by pyruvate kinase/lactate dehydrogenase coupled assay
Method in brief: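 S. pneumoniae PMK was expressed in E. coli as His6-GST fusion, with tags removed. Substrates were the phosphorylated analogues, compared with phosphomevalonate. ADP formation was linked 1:1 to NADH oxidation via pyruvate kinase (10.0 units/ml) and lactate dehydrogenase (20.0 units/ml), monitored at 386 nm. Conditions: ATP 4.0 mM, MgCl2 5.0 mM, NADH 0.82 mM, PEP 1.0 mM, KCl 50 mM, β-mercaptoethanol 20.0 mM, Hepes/K+ 50 mM pH 8.0, 25 °C.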

Streptococcus pneumoniae [3] = assay: Activity of Streptococcus pneumoniae mevalonate kinase expressed in Escherichia coli assessed as enzyme activity by pyruvate kinase/lactate dehydrogenase coupled assay relative to mevalonate; method in brief: as §1
[4] = Binding affinity to Streptococcus pneumoniae mevalonate kinase

Row | Activity (Streptococcus pneumoniae [1]) | Activity (Streptococcus pneumoniae [2]) | Activity (Streptococcus pneumoniae [3]) [%] | Ki [4] [nM] | Compound
1 | Active | Active | – | – | C#CC(O)(CCO)CC(=O)O (racemic)
2 | – | – | < 0.0025 | – | C=C(C)C(O)(CCO)CC(=O)O (racemic)
3 | Active | Active | – | – | C=CC(O)(CCO)CC(=O)O (racemic)
4 | Active | Active | – | – | C=CCC(O)(CCO)CC(=O)O (racemic)
5 | – | – | < 0.0025 | – | CC#CC(O)(CCO)CC(=O)O (racemic)
6 | – | – | < 0.0025 | – | CC(C)C(O)(CCO)CC(=O)O (racemic)
7 | Active | Active | – | – | CC(C)CC(O)(CCO)CC(=O)O (racemic)
8 | Active | Active | – | – | CCC(O)(CCO)CC(=O)O (racemic)
9 | Active | Active | – | – | CCCC(O)(CCO)CC(=O)O (racemic)
10 | – | – | < 0.0025 | – | CCCCC(O)(CCO)CC(=O)O (racemic)
11 | Active | Active | – | – | O=C(O)CC(O)(CCO)C1CC1 (racemic)
12 | – | – | – | 500 | C[C@@](O)(CCOP(=O)(O)OP(=O)(O)O)CC(=O)O [DIPHOSPHOMELAVONATE]
